Test results published in ChEMBL document CHEMBL1129493 (J Med Chem, 1996).
In brackets after ≈: the same amount, converted by molar mass. Activity calls are given as the source filed them.

Tests used:
Mus musculus [1] = species: Mus musculus; experiment: Number of mice infected to tat of total number of mice ([…]/[…]); type: functional, organism-based
Mus musculus [2] = species: Mus musculus; experiment: Effect on Pneumocystis carinii pneumonia in SCID mice; type: functional
Outline: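 SCID mice (10-11/group) were dosed prophylactically once daily from day 1 postinfection, 42 doses. Test drug in D5W was given ip, then leucovorin 12 mg/kg sc 30 min later. Trimethoprim 50 mg/kg plus sulfamethoxazole 250 mg/kg was given orally, and controls received D5W ip and sc. Lung impression smears were taken 24 h after the last dose and stained by immunofluorescence. Infection was scored 0-4 semilogarithmically, reported as mean ± SEM and as infected/total mice.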

HCT-8 = experiment: Activity was evaluated against HCT-8 tumor cells; type: functional, cell-based; conditions: Homo sapiens
Outline: (§1)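 Cytotoxicity was read by MTT dye reduction for suspension cultures or sulforhodamine B for monolayer cultures. For reversal of multidrug resistance, reserpine was added as reversing agent ([…] as printed).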

Dihydrofolate reductase [3] = biological target: T1, Dihydrofolate reductase (Candida albicans, UniProt P22906); experiment: Inhibition of Dihydrofolate reductase enzyme from Candida albicans
T1 sequence (P22906 whole entry): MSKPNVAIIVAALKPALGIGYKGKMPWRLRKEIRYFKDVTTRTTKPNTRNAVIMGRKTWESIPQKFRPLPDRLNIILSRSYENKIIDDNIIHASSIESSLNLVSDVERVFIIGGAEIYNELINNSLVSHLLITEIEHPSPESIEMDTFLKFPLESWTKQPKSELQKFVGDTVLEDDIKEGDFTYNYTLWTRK

Candida albicans = experiment: Minimum inhibitory concentration evaluated against Candida albicans; type: functional
Dihydrofolate reductase [4] = biological target: T2, Dihydrofolate reductase (Homo sapiens, UniProt P00374); experiment: Inhibition of human recombinant Dihydrofolate reductase enzyme
T2 sequence (P00374 whole entry): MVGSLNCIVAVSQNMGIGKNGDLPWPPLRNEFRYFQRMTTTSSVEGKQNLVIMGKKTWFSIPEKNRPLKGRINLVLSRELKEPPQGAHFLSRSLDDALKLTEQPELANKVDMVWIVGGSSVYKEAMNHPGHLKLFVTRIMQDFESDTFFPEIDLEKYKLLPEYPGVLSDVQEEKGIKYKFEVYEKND

[5] = Cytotoxic activity was evaluated against L tumor cells; type: functional, cell-based; conditions: Mus musculus; outline: as §1
A549 = experiment: Cytotoxic activity evaluated against A549 tumor cells; conditions: Homo sapiens
Mus musculus [6] = experiment: Effect on life span of mice with intracranially implanted P388 Leukemic cells; type: functional
Outline: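 CDF-1 female mice (18–20 g, 5 or 8/group); P388 leukemia, maintained by in vivo serial passage, implanted intracranially at 1 × 10^5 cells. Treatment started 24 h later; test agents suspended in 0.5% carboxymethyl cellulose plus 1% Tween 80, given sc or ip qd × 10. Read-out was percent increase in life span versus controls.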

P388 [7] = experiment: Cytotoxic activity was evaluated against P388D1 tumor cells; type: functional, cell-based; conditions: Mus musculus; outline: as §1
Mus musculus [8] = species: Mus musculus; experiment: Effect on Candida albicans nephritis and Meningitis in Immunosuppressed Mice kidney; type: functional
Outline: (§2)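 Immunosuppressed CD-1 female mice (10/group) given cyclophosphamide ip, 160 and 40 mg/kg on days -4 and -1; C. albicans 5 × 10^4 cfu/mouse iv via lateral tail vein. Sc dosing of 20 or 50 mg/kg in sesame oil at 3, 7, 24, 30 h post-inoculation; sulfamethoxazole 200 mg/kg ip in D5W given 1 h before each dose. Kidney and brain cultured at 48 h; log cfu/g tissue.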

Mus musculus [9] = experiment: Effect on life span of mice with intraperitoneally implanted P388 Leukemic cells; type: functional
Outline: (§3)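 CDF-1 female mice (18–20 g, 5 or 8/group); P388 or P388/ADR cells implanted ip at 1 × 10^6 cells. Dosing began 24 h later; agents suspended in 0.5% carboxymethyl cellulose plus 1% Tween 80, given sc or ip qd × 10. Read-out was percent increase in life span.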

U-87 MG = experiment: Cytotoxic activity was evaluated against U87MG tumor cells; type: functional, cell-based, U-87MG ATCC; conditions: Homo sapiens; outline: as §1
[10] = Relative concentration of compound in brain compared to concentration in plasma (0.4 ug/mL) at the time of tissue collection from mice; relative concentration; type: ADME, organism-based; conditions: mouse, read-out: Activity
[11] = Cytotoxic activity was evaluated against Daoy tumor cells; type: functional, cell-based; conditions: Homo sapiens; outline: as §1
KB [12] = experiment: Cytotoxic activity was evaluated against KBV-1 cells in presence of reserpine; type: functional, Homo sapiens; outline: as §1
P388 [13] = experiment: Cytotoxic activity was evaluated against P388D1/ADR cells; type: functional, Mus musculus; outline: as §1
MCF7 [14] = experiment: Cytotoxic activity was evaluated against MCF-7/ADR cells; type: functional, Homo sapiens; outline: as §1
MCF7 [15] = experiment: Cytotoxic activity was evaluated against MCF-7/ADR+Reserpine cells; type: functional, Homo sapiens; outline: as §1
P388 [16] = experiment: Cytotoxic activity was evaluated against P388/ADR + reserpine cells; type: functional, Mus musculus; outline: as §1
P388 [17] = experiment: Cytotoxic Activity was evaluated against P388D1 cells; type: functional, Mus musculus; outline: as §1
KB [18] = experiment: Cytotoxic activity was evaluated against KBV-1 cells; type: functional, Homo sapiens; outline: as §1
MCF7 [19] = experiment: Cytotoxic activity was evaluated against MCF-7 cells; type: functional, Homo sapiens; outline: as §1
KB 3-1 = experiment: Cytotoxic activity was evaluated against KB3-1 cells; type: functional, Homo sapiens; outline: as §1
Mus musculus [20] = species: Mus musculus
[21] = Tissue distribution of the in rat lung relative to plasma concentration of 1 mg/kg; relative concentration
[22] = Tissue distribution of the in rat brain relative to plasma concentration of 1 mg/kg; relative concentration
Mus musculus [23] = experiment: Effect on life span of mice with intraperitoneally implanted P388/ADR Leukemic cells; type: functional; outline: as §3
MCF7 [24] = experiment: Cytotoxic Activity was evaluated against MCF-7 cells; type: functional, Homo sapiens; outline: as §1
Mus musculus [25] = species: Mus musculus; experiment: Effect on Candida albicans nephritis and Meningitis in Immunosuppressed Mice brain; type: functional; outline: as §2

| SMILES | IC50 (HCT-8) [nM] | Ki (Dihydrofolate reductase [3]) [nM] | MIC (Candida albicans) [µg/mL] | Ki (Dihydrofolate reductase [4]) [pM] | also measured |
| --- | --- | --- | --- | --- | --- |
| Nc1nc(=O)c2c([nH]1)NCC(CNc1ccc(C(=O)N[C@@H](CCC(=O)O)C(=O)O)cc1)N2C=O (some centres not stated) [LEUCOVORIN] | – | – | – | – | No. of mice infected /total (Mus musculus [1]): Number of mice infected to tat of total number of mice ([…]/[…]); Infection score (Mus musculus [2]): 3 |
| Cc1cc2c3c(N)nc(N)nc3ccc2n1C(C)C | 7.4 | 0.22 | 0.025 (≈ 0.0979 µM) | 6.4 | – |
| CCc1cc2c3c(N)nc(N)nc3ccc2n1CC | 0.59 | 0.33 | 0.2 (≈ 0.783 µM) | 10 | – |
| Cn1ccc2c3c(N)nc(N)nc3ccc21 | 580 | 25 | 1.6 (≈ 7.5 µM) | 230 | – |
| CCC(CC)n1ccc2c3c(N)nc(N)nc3ccc21 | 6 | 0.22 | 0.001 (≈ 0.00371 µM) | 4.5 | IC50 [5]: 2.2 nM; IC50 (A549): 10 nM; Increase in life-span (Mus musculus [6]): 55%; IC50 (P388 [7]): 4.5 nM; Log cfu/g of tissue (Mus musculus [8]): 6; Increase in life-span (Mus musculus [9]): 80%; IC50 (U-87 MG): 8 nM; Kp [10]: 10; IC50 [11]: 80 nM |
| CCc1cc2c3c(N)nc(N)nc3ccc2n1C | 8 | 1.3 | 0.1 (≈ 0.414 µM) | 29 | – |
| CC[C@]1(O)C[C@@H]2CN(CCc3c([nH]c4ccccc34)[C@@](C(=O)OC)(c3cc4c(cc3OC)N(C)[C@H]3[C@@](O)(C(=O)OC)[C@H](OC(C)=O)[C@]5(CC)C=CCN6CC[C@]43[C@@H]65)C2)C1 [VINBLASTINE] | – | – | – | – | Relative IC50 (KB [12]): 1.3; Relative IC50 (P388 [13]): 19 nM; Relative IC50 (MCF7 [14]): 17500; Relative IC50 (MCF7 [15]): 0.5; Relative IC50 (P388 [16]): 0.2 nM; Relative IC50 (P388 [17]): 1; Relative IC50 (KB [18]): 2000; Relative IC50 (MCF7 [19]): 1; Relative IC50 (KB 3-1): 1 |
| CC(C)c1cc2c(ccc3nc(N)nc(N)c32)[nH]1 | – | 0.16 | 0.05 (≈ 0.207 µM) | 10 | – |
| CCCCc1cc2c3c(N)nc(N)nc3ccc2n1C(C)(C)C | 52 | 0.38 | > 0.1 | – | – |
| COc1cc(Cc2cnc(N)nc2N)cc(OC)c1OC | – | – | – | – | No. of mice infected /total (Mus musculus [20]): Partially active |
| CC(C)n1c(C(C)(C)C)cc2c3c(N)nc(N)nc3ccc21 | 1.3 | < 0.06 | 0.05 (≈ 0.168 µM) | 0.2 | – |
| Cc1nc(N)nc(N)c1-c1ccc(Cl)c(Cl)c1 [METOPRINE] | – | – | – | – | Kp [21]: 31; Kp [22]: 6.5 |
| COc1cccc2c1C(=O)c1c(O)c3c(c(O)c1C2=O)C[C@@](O)(C(=O)CO)C[C@@H]3O[C@H]1C[C@H](N)[C@H](O)[C@H](C)O1 [DOXORUBICIN] | – | – | – | – | Relative IC50 (KB [12]): 1.6; Relative IC50 (P388 [13]): 28 nM; Relative IC50 (MCF7 [14]): 200; Relative IC50 (MCF7 [15]): 1.5; Increase in life-span (Mus musculus [23]): 30%; Relative IC50 (P388 [16]): 3.7 nM; Relative IC50 (MCF7 [24]): 1; Relative IC50 (P388 [17]): 1; Relative IC50 (KB [18]): 61; Increase in life-span (Mus musculus [9]): 130%; Relative IC50 (KB 3-1): 1 |
| CCCc1cc2c3c(N)nc(N)nc3ccc2n1CC | 3.1 | 0.65 | 0.1 (≈ 0.371 µM) | 24 | – |
| CCC(CC)n1c(C(C)C)cc2c3c(N)nc(N)nc3ccc21 | 0.75 | < 0.05 | > 0.1 | 0.1 | – |
| CCc1cc2c3c(N)nc(N)nc3ccc2n1C(CC)CC | 0.57 | < 0.06 | 0.1 (≈ 0.336 µM) | 0.2 | – |
| CCC(C)(C)n1c(C)cc2c3c(N)nc(N)nc3ccc21 | 2.1 | 0.0071 | 0.025 (≈ 0.0882 µM) | 0.4 | – |
| CCCc1cc2c3c(N)nc(N)nc3ccc2n1C(CC)CC | 4.4 | < 0.11 | > 0.1 | 0.4 | – |
| Nc1nc(N)c2c(ccc3[nH]ccc32)n1 | 1450 | 23 | 0.8 (≈ 4.02 µM) | 1000 | – |
| CCc1cc2c3c(N)nc(N)nc3ccc2n1C(C)CC (configuration not stated) | 0.82 | < 0.05 | 0.1 (≈ 0.353 µM) | 0.1 | – |
| Cc1cc2c3c(N)nc(N)nc3ccc2n1C | 85 | – | 0.1 (≈ 0.44 µM) | 87 | – |
| CCc1cc2c3c(N)nc(N)nc3ccc2n1C(C)(C)C | 1.3 | – | > 0.1 | – | – |
| CC(C)(C)c1cc2c(ccc3nc(N)nc(N)c32)[nH]1 | 3.3 | 0.12 | 0.05 (≈ 0.196 µM) | < 2 | – |
| CCn1c(C(C)C)cc2c3c(N)nc(N)nc3ccc21 | 1.4 | 0.33 | 0.1 (≈ 0.371 µM) | < 2 | – |
| Cc1cc(NS(=O)(=O)c2ccc(N)cc2)no1 [SULFAMETHOXAZOLE] | – | – | – | – | Log cfu/g of tissue (Mus musculus [25]): 4.7; Log cfu/g of tissue (Mus musculus [8]): 7.3 |
